Columns and labels:
Assay type in all cases: functional
[1] = Growth inhibition of human MOLT4 cells assessed as cell growth at 10^-6 M after 48 hrs by SRB assay; details: MOLT-4, 48 h, read-out: Activity
[2] = system: SW-620; assay: Growth inhibition of human SW620 cells assessed as cell growth at 10^-5 M after 48 hrs by SRB assay; details: SW-620, 48 h, read-out: Activity
[3] = Growth inhibition of human UO31 cells assessed as cell growth at 10^-4 M after 48 hrs by SRB assay; details: UO-31, 48 h, read-out: Activity
[4] = system: COLO 205; assay: Growth inhibition of human COLO205 cells assessed as cell growth at 10^-8 M after 48 hrs by SRB assay; details: COLO 205, 48 h, read-out: Activity
Outline: (§1)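 Five-dose NCI panel protocol. Each dose (10^-4 to 10^-8 M, 10-fold steps) was given as 48 h continuous exposure, and protein was measured by SRB staining. Percentage growth at each level is [(Ti−Tz)/(C−Tz)]×100, where Tz is time-zero absorbance and C is untreated control.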

[5] = system: SK-MEL-5; assay: Growth inhibition of human SK-MEL-5 cells assessed as cell growth at 10^-5 M after 48 hrs by SRB assay; details: SK-MEL-5, 48 h, read-out: Activity
[6] = Cytotoxicity against human UO31 cells after 48 hrs by SRB assay; details: UO-31, 48 h
Outline: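 NCI 60-cell-line panel, 48 h continuous exposure to five 10-fold dilutions from 10^-4 to 10^-8 M. SRB protein staining was read spectrophotometrically, with time-zero, untreated-control and treated absorbances. GI50, TGI and LC50 were derived from the percentage-growth formulas. Values outside the tested range are expressed as more or less than the maximum or minimum concentration.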

[7] = Growth inhibition of human EKVX cells assessed as cell growth at 10^-6 M after 48 hrs by SRB assay; details: read-out: Activity
[8] = system: U-251; assay: Growth inhibition of human U251 cells assessed as cell growth at 10^-6 M after 48 hrs by SRB assay; details: U-251, 48 h, read-out: Activity
[9] = Growth inhibition of human OVCAR4 cells assessed as cell growth at 10^-4 M after 48 hrs by SRB assay; details: OVCAR-4, 48 h, read-out: Activity
[10] = system: SF-268; assay: Growth inhibition of human SF268 cells assessed as cell growth at 10^-6 M after 48 hrs by SRB assay; details: SF-268, 48 h, read-out: Activity
[11] = system: NCI-H322M; assay: Cytotoxicity against human NCI-H322M cells after 48 hrs by SRB assay
Outline: (§2)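 NCI 60-cell-line panel of human tumour lines from nine cancer types. Continuous 48 h exposure at five 10-fold dilutions from 10^-4 to 10^-8 M, with 5-FU as positive control. SRB protein stain read spectrophotometrically at time zero, untreated control and each concentration. GI50, TGI and LC50 were derived from the [(Ti−Tz)/(C−Tz)]×100 growth relations, and out-of-range values are given as > or < the tested limits.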

[12] = system: SNB-75; assay: Cytotoxicity against human SNB75 cells after 48 hrs by SRB assay; details: SNB-75, 48 h; outline: as §2
[13] = Growth inhibition of human OVCAR3 cells assessed as cell growth at 10^-7 M after 48 hrs by SRB assay; details: OVCAR-3, 48 h, read-out: Activity
[14] = Growth inhibition of human HCC2998 cells assessed as cell growth at 10^-4 M after 48 hrs by SRB assay; details: HCC 2998, 48 h, read-out: Activity
[15] = Growth inhibition of human BT549 cells assessed as cell growth at 10^-8 M after 48 hrs by SRB assay; details: BT-549, 48 h, read-out: Activity; outline: as §1
[16] = system: SF-268; assay: Growth inhibition of human SF268 cells assessed as cell growth at 10^-4 M after 48 hrs by SRB assay; details: SF-268, 48 h, read-out: Activity
[17] = system: NCI-H226; assay: Growth inhibition of human NCI-H226 cells assessed as cell growth at 10^-4 M after 48 hrs by SRB assay; details: NCI-H226, 48 h, read-out: Activity
[18] = Growth inhibition of human LOXIMVI cells assessed as cell growth at 10^-8 M after 48 hrs by SRB assay; details: LOX IMVI, read-out: Activity
[19] = system: MDA-MB-231; assay: Growth inhibition of human MDA-MB-231 cells assessed as cell growth at 10^-5 M after 48 hrs by SRB assay; details: MDA-MB-231, 48 h, read-out: Activity
[20] = system: COLO 205; assay: Growth inhibition of human COLO205 cells assessed as cell growth at 10^-4 M after 48 hrs by SRB assay; details: COLO 205, 48 h, read-out: Activity; outline: as §1
[21] = system: PC-3; assay: Growth inhibition of human PC3 cells assessed as cell growth at 10^-7 M after 48 hrs by SRB assay; details: PC-3, 48 h, read-out: Activity
[22] = system: T47D; assay: Growth inhibition of human T47D cells assessed as cell growth at 10^-4 M after 48 hrs by SRB assay; details: read-out: Activity
[23] = Growth inhibition of human LOXIMVI cells assessed as cell growth at 10^-6 M after 48 hrs by SRB assay; details: LOX IMVI, read-out: Activity
[24] = system: RPMI-8226; assay: Growth inhibition of human RPMI8226 cells assessed as cell growth at 10^-4 M after 48 hrs by SRB assay; details: RPMI-8226, 48 h, read-out: Activity
[25] = system: COLO 205; assay: Growth inhibition of human COLO205 cells assessed as cell growth at 10^-7 M after 48 hrs by SRB assay; details: COLO 205, 48 h, read-out: Activity; outline: as §1
[26] = system: ACHN; assay: Growth inhibition of human ACHN cells assessed as cell growth at 10^-8 M after 48 hrs by SRB assay; details: read-out: Activity; outline: as §1
[27] = system: SR; assay: Growth inhibition of human SR cells assessed as cell growth at 10^-5 M after 48 hrs by SRB assay; details: read-out: Activity
[28] = Growth inhibition of human HCT15 cells assessed as cell growth at 10^-8 M after 48 hrs by SRB assay; details: HCT-15, 48 h, read-out: Activity
[29] = system: CCRF-CEM; assay: Growth inhibition of human CCRF-CEM cells assessed as cell growth at 10^-6 M after 48 hrs by SRB assay; details: read-out: Activity; outline: as §1
[30] = Cytotoxicity against human NCI-ADR-RES cells after 48 hrs by SRB assay; outline: as §2
[31] = read-out: LC50 (the source's name)
[32] = read-out: pLC50 (the source's name) (converted)

## Cc1ccc(-c2nc3ccc(Cl)cc3c(=O)n2/N=C/c2ccccc2)cc1
[1]
  growth at 1 µM: 99%
[2]
  growth at 10 µM: 67%
[3]
  growth at 100 µM: 39%
[4]
  growth at 0.01 µM: 103%
[5]
  growth at 10 µM: 57%
[6]; read-out: GI50
  GI50: 3.66 µM
[6]; [31]
  CC50: > 100 µM
[6]; read-out: TGI
  TGI: > 100 µM
[6]; read-out: pGI50 (converted)
  GI50: 3.63 µM
[6]; [32]
  CC50: > 100 µM
[6]; read-out: pTGI
  TGI: > 100 µM
[7]
  growth at 1 µM: 76%
[8]
  growth at 1 µM: 93%
[9]
  growth at 100 µM: 26%
[10]
  growth at 1 µM: 90%
[11]; read-out: GI50
  GI50: 17.4 µM
[11]; read-out: LC50
  LC50: > 100 µM
[11]; read-out: TGI
  TGI: > 100 µM
[11]; read-out: pGI50 (converted)
  GI50: 17.4 µM
[11]; read-out: pLC50 (converted)
  LC50: > 100 µM
[11]; read-out: pTGI
  TGI: > 100 µM
[12]; read-out: GI50
  GI50: 1.39 µM
[12]; [31]
  CC50: > 100 µM
[12]; read-out: TGI
  TGI: 4.74 µM
[12]; read-out: pGI50 (converted)
  GI50: 1.38 µM
[12]; [32]
  CC50: > 100 µM
[12]; read-out: pTGI (converted)
  TGI: 4.79 µM
[13]
  growth at 0.1 µM: 96%
[14]
  growth at 100 µM: 88%
[15]
  growth at 0.01 µM: 100%
[16]
  growth at 100 µM: 36%
[17]
  growth at 100 µM: 18%
[18]
  growth at 0.01 µM: 98%
[19]
  growth at 10 µM: 33%
[20]
  growth at 100 µM: 38%
[21]
  growth at 0.1 µM: 90%
[22]
  growth at 100 µM: 14%
[23]
  growth at 1 µM: 89%
[24]
  growth at 100 µM: 60%
[25]
  growth at 0.1 µM: 116%
[26]
  growth at 0.01 µM: 93%
[27]
  growth at 10 µM: 63%
[28]
  growth at 0.01 µM: 92%
[29]
  growth at 1 µM: 88%
[30]; read-out: GI50
  GI50: 8.87 µM
[30]; [31]
  CC50: > 100 µM
[30]; read-out: TGI
  TGI: > 100 µM
[30]; read-out: pGI50 (converted)
  GI50: 8.91 µM
[30]; [32]
  CC50: > 100 µM
[30]; read-out: pTGI
  TGI: > 100 µM
